Where two headings read alike, the source gives them in different places.
Assays:
[1] = type: in vivo, human
[2] = test system: activated partial thromboplastin clotting time (aPTT); assay: Activated partial thromboplastin time; type: in vivo, human; conditions: at peak concentration and at steady state (T2–T3)
Procedure, shortened: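 Blood drawn the day before surgery (T0), then 2 h ± 10 min post-dose on day 4 ± 1 (T2) and day 7 ± 1 (T3). aPTT (s) run on an automated coagulation analyser. Reported as median and 25th–75th percentiles; Wilcoxon signed-rank test for repeated measures.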

exogenous bovine Xa = exogenous bovine Xa (Bos taurus, UniProt P00743); assay: Plasma concentration by functional anti-Xa test in orthopaedic patients; type: in vivo; conditions: for range of concentrations observed with the anti-Xa functional tests: T0, before starting the treatment
exogenous bovine Xa, sequence (P00743 234-492 limits assumed): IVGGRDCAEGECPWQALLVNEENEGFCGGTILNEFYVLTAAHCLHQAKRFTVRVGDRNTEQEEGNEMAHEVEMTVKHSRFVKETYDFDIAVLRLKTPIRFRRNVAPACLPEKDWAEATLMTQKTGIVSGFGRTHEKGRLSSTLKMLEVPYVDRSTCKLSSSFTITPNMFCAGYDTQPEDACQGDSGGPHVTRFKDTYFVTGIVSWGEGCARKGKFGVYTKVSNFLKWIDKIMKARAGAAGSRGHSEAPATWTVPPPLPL
exogenous bovine Xa, sequence (P00743 41-180 limits assumed): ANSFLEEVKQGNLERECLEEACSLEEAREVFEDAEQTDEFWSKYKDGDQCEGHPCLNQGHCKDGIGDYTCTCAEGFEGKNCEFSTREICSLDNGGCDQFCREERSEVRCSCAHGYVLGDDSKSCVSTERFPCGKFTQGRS

[3] = healthy Japanese individuals, cited from earlier work

| Structure (SMILES) | Cmax ([1]; human, plasma, oral, 2.5 mg) [ng/mL] | mean increase in aPTT [2] [s] | plasma concentration by anti-Xa functional assay, arithmetic mean and SD (exogenous bovine Xa; T0 (D−1), before starting the treatment) [ng/mL] | range of concentrations observed with the anti-Xa functional tests (exogenous bovine Xa) [ng/mL] | minimum period before reaching the steady state ([3]; 2.5 mg twice daily) [treatment days] | Cmax ([3]; after 7 days of 2.5-mg twice-daily treatment) [ng/mL] | Cmax ([3]; after a first intake of 2.5 mg) [ng/mL] | interindividual variation in the Cmax (coefficient of variation) ([1]; T1, first intake the day after surgery) |
| --- | --- | --- | --- | --- | --- | --- | --- | --- |
| COc1ccc(-n2nc(C(N)=O)c3c2C(=O)N(c2ccc(N4CCCCC4=O)cc2)CC3)cc1 [Apixaban] | 75 ± 37 | 6 | 6 ± 7.5 | 0 to 24 | ≥ 3 | 84 | 51 ± 25 | – |
| O=C(NC[C@H]1CN(c2ccc(N3CCOCC3=O)cc2)C(=O)O1)c1ccc(Cl)s1 [Rivaroxaban] | – | 15 | – | 0 to 25 | – | – | – | around 100% |

— article PMC4664024 (Blood Coagulation & Fibrinolysis, 2015)
